Results taken from ChEMBL document CHEMBL1148895, “New cytotoxic cyclic peptides and dianthramide from Dianthus superbus” (J Nat Prod, 2004).
Converted amounts (≈) assume the structure as drawn. Residues, ends and D or L forms follow the SMILES beside them.

Columns and labels:
HepG2 = assay: Cytotoxicity against human HepG2 cells after 3 days by MTT assay; assay type: functional, cell-based; settings: HepG2, 72 h
Method in brief: (§1)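 Freshly trypsinized cells were seeded at 5000-10 000 per well, with compounds added from a DMSO-diluted stock. After 3 days of culture, attached cells were incubated with MTT (0.5 mg/mL) for 1 h and then solubilized in DMSO. Absorbance was read at 550 nm.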

[1] = Cytotoxicity against human Hep3B cells after 3 days by MTT assay; assay type: functional, cell-based, Hep 3B2; settings: 72 h
Method in brief: as §1, with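 “nm. IC50 is the concentration that reduced cell growth by 50%.” for “nm.”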

MCF7 = assay: Cytotoxicity against human MCF7 cells after 3 days by MTT assay; assay type: functional, cell-based; settings: MCF7, 72 h
Method in brief: as §1, with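 “nm. IC50 is the concentration that reduced cell growth by 50%.” for “nm.”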

A549 = assay: Cytotoxicity against human A549 cells after 3 days by MTT assay; assay type: functional, cell-based; settings: A549, 72 h; method in brief: as §1
MDA-MB-231 = assay: Cytotoxicity against human MDA-MB-231 cells after 3 days by MTT assay; assay type: functional, cell-based; settings: MDA-MB-231, 72 h
Method in brief: as §1, with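 “nm. IC50 is the concentration that reduced cell growth by 50%.” for “nm.”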

COC(=O)c1ccc(OC)cc1NC(=O)c1ccccc1O [4-METHOXYDIANTHRAMIDE B]
IC50 (HepG2): 4.08 µg/mL (≈ 13.5 µM)
IC50 [1]: 16 µg/mL (≈ 53.2 µM)
IC50 (MCF7): > 20 µg/mL
IC50 (A549): > 20 µg/mL
IC50 (MDA-MB-231): > 20 µg/mL

COc1cccc2c1C(=O)c1c(O)c3c(c(O)c1C2=O)C[C@@](O)(C(=O)CO)C[C@@H]3O[C@H]1C[C@H](N)[C@H](O)[C@H](C)O1 [DOXORUBICIN]
IC50 [1]: 0.31 µg/mL (≈ 0.57 µM)
IC50 (MCF7): 1.21 µg/mL (≈ 2.23 µM)
IC50 (MDA-MB-231): 0.73 µg/mL (≈ 1.34 µM)

CC[C@H](C)[C@@H]1NC(=O)[C@@H]2CCCN2C(=O)CNC(=O)[C@H](C(C)C)NC(=O)[C@H](Cc2ccccc2)NC(=O)[C@H](CO)NC1=O (cyclo(FVGPIS))
IC50 (HepG2): 2.37 µg/mL (≈ 3.95 µM)
IC50 [1]: > 20 µg/mL
IC50 (MCF7): > 20 µg/mL
IC50 (A549): > 20 µg/mL
IC50 (MDA-MB-231): > 20 µg/mL

CC[C@H](C)[C@@H]1NC(=O)[C@@H]2CCCN2C(=O)[C@@H]2CCCN2C(=O)[C@H](CC(C)C)NC(=O)[C@H](CO)NC(=O)CNC(=O)[C@H](Cc2ccccc2)NC1=O (cyclo(FGSLPPI))
IC50 (HepG2): > 20 µg/mL
IC50 [1]: > 20 µg/mL
IC50 (MCF7): > 20 µg/mL
IC50 (A549): > 20 µg/mL
IC50 (MDA-MB-231): > 20 µg/mL

CC[C@H](C)[C@@H]1NC(=O)[C@H](C(C)C)NC(=O)[C@H](Cc2ccc(O)cc2)NC(=O)[C@H](Cc2ccccc2)NC(=O)[C@@H]2CCCN2C(=O)CNC1=O (cyclo(FYVIGP))
IC50 (HepG2): 17.2 µg/mL (≈ 25.4 µM)
IC50 [1]: > 20 µg/mL
IC50 (MCF7): > 20 µg/mL
IC50 (A549): > 20 µg/mL
IC50 (MDA-MB-231): > 20 µg/mL
